# According to publication PMC9417066 (Nanoscale Advances, 2021):
# Experiments:
# [1] = Solubility in pure water at room temperature; format: physicochemical; settings: for solubility: water; for Soluble or not at R.T.: room temperature
# [2] = Storage modulus / gel forming of peptide gel with PBS; format: physicochemical
# [3] = system: gastric or colon submucosal layer; assay: Mucosal elevation by submucosal injection; format: in vivo; settings: 0.5 ml of 1% w/v PRVDP9 or 10 mg ml^-1 sodium hyaluronate, rabbit, 30 min
# TEM of peptide hydrogel = format: physicochemical; settings: 6 mg ml^-1 peptide, hydrogel with PBS, 1% phosphotungstic acid stain
# Procedure, shortened: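 Peptide was dissolved in pure water at 6 mg ml−1, then 10× PBS was added to give at most 1× PBS. The resulting hydrogel was dropped onto a copper grid and the excess blotted with filter paper. It was negatively stained with 1% phosphotungstic acid for 15 s, air-dried and imaged by transmission electron microscopy.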
Compound,solubility [1] [mg/mL],Soluble or not at R.T. ([1]; 1% w/v),Gel forming ([2]; 1% w/v peptide),Soluble or not at R.T. ([1]; 2% w/v),Gel forming ([2]; 2% w/v peptide),also measured
"CC(=O)N[C@@H](CCCNC(=N)N)C(=O)N[C@@H](C)C(=O)N[C@@H](CC(=O)O)C(=O)N[C@@H](C)C(=O)N[C@@H](CCCNC(=N)N)C(=O)N[C@@H](C)C(=O)N[C@@H](CC(=O)O)C(=O)N[C@@H](C)C(=O)N[C@@H](CCCNC(=N)N)C(=O)N[C@@H](C)C(=O)N[C@@H](CC(=O)O)C(=O)N[C@@H](C)C(=O)N[C@@H](CCCNC(=N)N)C(=O)N[C@@H](C)C(=O)N[C@@H](CC(=O)O)C(=O)N[C@@H](C)C(N)=O [RADA16, AC-RADARADARADARADA-NH2, reference compound]",< 30,,,,,"Concentration of peptide solution at which it self-assembled into a gel ([2]; peptide solution, without triggering): 3 % w/v"
"Ac-PKIEIKIEP-NH2 [PKIEP9, AC-PKIEIKIEP-amide]",,Yes,No,,,Soluble or not at R.T. ([1]; 0.5% w/v): Yes; Gel forming ([2]; 0.5% w/v peptide): No
"Ac-PKLDLKLDP-NH2 [PKLDP9, AC-PKLDLKLDP-amide]",,Yes,No,Yes,No,
"Ac-PKVEVKVEP-NH2 [PKVEP9, AC-PKVEVKVEP-amide]",≥ 40,Yes,Yes,Yes,Yes,
"Ac-PRIDIRIDP-NH2 [PRIDP9, AC-PRIDIRIDP-amide]",,Yes,No,Yes,No,
"Ac-PRVDVRVDP-NH2 [PRVDP9, AC-PRVDVRVDP-NH2]",≥ 40,Yes,Yes,Yes,Yes,"Solubility (comparison, in words) [1]: superior solubility as compared with PRVD9; HE staining of colonic mucosa after submucosal injection [3]: showed a bulge, and the cavity was evenly filled with red-stained self-assembling peptides; Gel forming when mixed with PBS (vial turned upside down) ([2]; 1%, 2%, 3% w/v in pure water, 10× PBS added to not exceed 1×, stand 10 seconds): good gel-forming ability; Storage modulus of peptide gel (in words) ([2]; 3% w/v peptide, gel with PBS, recorded at 1 Hz): almost equivalent to that of 2.5% w/v RADA; Nanostructure by TEM (TEM of peptide hydrogel): formed a dense nanofiber scaffold"
"Ac-PRVEVRVEP-NH2 [PRVEP9, Ac-PRVEVRVEP-amide]",,No,,,,Soluble or not at R.T. ([1]; 0.5% w/v): No
"Ac-RVDVRVDV-NH2 [RVDV8, AC-RVDVRVDV-NH2]",< 30,,,,,
"Ac-VRVDVRVDV-NH2 [VRVDV9, AC-VRVDVRVDV-NH2]",< 30,,,,,
